Test results from article PMC5316514 (Clinical cancer research : an official journal of the …, 2016).
Several values for one entry are separate records, joined by “and”; a condition that tells them apart may be missing. Equal values may be shown once. Entries after “also recorded” stand apart in the source; their conditions may differ.

Assays:
[1] = Safety / adverse events; type: in vivo, human
In short: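 Ten patients received 21-day cycles of oral roflumilast 500 mcg daily. Prednisone 60 mg/m2 PO daily was added on days 8–14 of cycle 1 (maximum 100 mg daily) and on days 1–7 of later cycles. Incidence, severity, relationship and type of adverse events during treatment and follow-up were graded by NCI CTCAE version 4.03.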

[2] = system: relapsed/refractory B cell malignancies; assay: Clinical response and days in trial, phase Ib trial; type: in vivo, human; conditions: roflumilast plus prednisone
In short: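 Cycles lasted 21 days, with oral roflumilast 500 mcg daily throughout. Prednisone 60 mg/m2 PO daily was given on days 8–14 in cycle 1 (maximum 100 mg daily) and on days 1–7 in later cycles. Response was scored by International Working Group revised criteria for each disease.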

[3] = system: PI3K; assay: PI3K activity; type: in vivo, human
[4] = system: AKT; assay: AKT phosphorylation; type: in vivo, human; conditions: 5 of 8 patients; roflumilast single agent, day 8 vs day 0, PBMC, western blot
[5] = system: PDE4; conditions: cited from earlier work
[6] = system: B cell lymphoma; conditions: murine model of B cell lymphoma; cited from earlier work
[7] = roflumilast 500 mcg PO daily plus prednisone, 10 patients
[8] = individual patient (UPN, diagnosis in the row)
[9] = individual patient, PI3K/AKT non-suppressors
[10] = individual patient, PI3K/AKT suppressors

With `O=C(Nc1c(Cl)cncc1Cl)c1ccc(OC(F)F)c(OCC2CC2)c1` [roflumilast] the “transitory episode of suicidal ideation, patients” value ([1]; UPN#10, end of first cycle, resolved upon cessation of study drug) was “One patient”, the “transient ≥ grade 2 neutropenia, patients” value ([1]; roflumilast 500 mcg PO daily plus prednisone, 3 of 10 patients) was 30% and the “grade 4 events” value [1, 7] was “no grade 4 events”. For the same compound, the “incidence of most common ≥Grade 2 treatment-related AEs (fatigue, anorexia, neutropenia), all causality” value [1, 7] was ≥ 25%, the tolerability of treatment [1, 7] was “generally well tolerated” and the “partial response or stable disease, share of evaluable patients” value ([2]; 6 of nine evaluable patients) was 66%. For the same compound, the “average days in trial, true PI3K/AKT suppressor profile” value ([2]; clinically evaluable patients) was 156 days, the “average days in trial, without PI3K/AKT suppression” value ([2]; clinically evaluable patients) was 91 days and the “days in trial, range, true PI3K/AKT suppressor profile” value ([2]; clinically evaluable patients) was 49 to 315 days. The “days in trial, range, without PI3K/AKT suppression” value ([2]; clinically evaluable patients) was 28 to 139 days, the “partial response or stable disease in PI3K/AKT suppressor group” value ([2]; four of five patients) was 80% and the Best response [2, 8] was “Stable disease; also recorded: Withdrawn; also recorded: Progressed; also recorded: Partial response”. For the same compound, the “days in trial (second figure of No of cycles/days in trial)” value [2, 8] was 4 / 105 days and 4 / 98 days and 1 / 29 days and 2 / 46 days and 8 / 190 days and 13 / 315 days and 2 / 49 days and 1 / 28 days and 5 / 139 days and 5 / 127 days, the Best response [2, 9] was “Stable disease; also recorded: Progressed” and the Days on trial [2, 9] was 139 days and 105 days and 29 days and 28 days. The Best response [2, 10] was “Stable disease; also recorded: Partial response; also recorded: Progressed”, the Days on trial [2, 10] was 190 days and 315 days and 49 days and 127 days and 98 days and the “patients with early progression (during first or second cycle)” value ([2]; of nine evaluable patients) was 3 patients. For the same compound, the “days in trial until progression, death or withdrawn consent, range” value [2] was 28 to 315 days, the “median number of days in trial until progression, death or withdrawn consent” value [2] was 105 days and the “average days in trial, patients of Hispanic origin” value ([2]; p=0.08 vs non-Hispanic) was 193 days. For the same compound, the “PI3K suppression in non-PI3K/AKT suppressors” value ([3]; n=4, no pAKT suppression, day 8 vs day 0, PBMC) was < 25%, the “patients with significantly suppressed PI3K activity, number of evaluated” value ([3]; roflumilast 500 mcg PO daily single agent, day 8 vs day 0, PBMC) was 7 of the 9 and the “patients evaluated with significantly suppressed PI3K activity” value ([3]; roflumilast as single agent, 7 days, PBMC) was 77%. For the same compound, the “samples with marked suppression of pAKT (T308) levels” value [4] was 62.5%, the “IC50 for inhibition of PDE4” value [5] was 0.3 ng/mL and the survival [6] was “improved”. For the same compound, the tumor burden [6] was “significantly suppressed”.
For `O=C(Nc1c(Cl)c[n+]([O-])cc1Cl)c1ccc(OC(F)F)c(OCC2CC2)c1` [roflumilast N-oxide], the “IC50 for inhibition of PDE4” value [5] is given as 0.8 ng/mL.
